Tests used:
[1] = Cytotoxicity against human KKU-M213 cells assessed as reduction in cell viability after 72 hrs by SRB assay; type: functional, cell-based; conditions: KKU-M213, 72 h
In short: (§1)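 Cholangiocarcinoma cells seeded at (1−2) × 10^4 cells/well, grown 24 h at 37 °C, then dosed in triplicate to final 0.025−20 μg/well, with 0.1% DMSO solvent control. Starting plates read after 1 h, treated plates after 72 h, by SRB. Viability % = (OD treated day 3 − OD start)/(OD control day 3 − OD start) × 100. IC50 taken from dose–response curves.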

[2] = Cytotoxicity against human KKU-M214 cells assessed as reduction in cell viability after 72 hrs by SRB assay; type: functional, cell-based; conditions: KKU-M214, 72 h; in short: as §1
[3] = Cytotoxicity against human KKU-M156 cells assessed as reduction in cell viability after 72 hrs by SRB assay; type: functional, cell-based; conditions: KKU-M156, 72 h; in short: as §1
[4] = Potency index, ratio of ellipticine IC50 to compound IC50 for human KKU-M156 cells; type: functional

SMILES | IC50 [1] [µM] | IC50 [2] [µM] | IC50 [3] [µM] | Ratio IC50 [4]
Cc1c2ccncc2c(C)c2c1[nH]c1ccccc12 [ELLIPTECINE] | 6.58 | – | – | –
C/C(=C\COc1ccc(CCNC(=O)c2ccccc2)cc1)C1CC(O)C(C)(C)O1 (racemic) | 12.2 | 7.37 | 21.5 | –
CCCCCCCCCCCCCCCC(=O)OC(C)(C)C(O)CC(O)/C(C)=C/COc1ccc(CCNC(=O)c2ccccc2)cc1 (racemic) | 16.1 | 20.5 | 31.5 | –
CCCCCCCCCCCCCCCC(=O)OC(CC(O)C(C)(C)O)/C(C)=C/COc1ccc(CCNC(=O)c2ccccc2)cc1 (racemic) | 5.63 | 27.4 | 2.8 | –
CCCCCCCCCCCCCCCC(=O)OC(CC1OC1(C)C)/C(C)=C/COc1ccc(CCNC(=O)c2ccccc2)cc1 (stereo unspecified) | 2.71 | 14.9 | 21 | –
CCCCCCCCCCCCCCCCCC(=O)OC(CC(OC(C)=O)C(C)(C)O)/C(C)=C/COc1ccc(CCNC(=O)c2ccccc2)cc1 (racemic) | 29.1 | 12.4 | 24 | –
CCCCCCCCCCCCCCCC(=O)OC(CC(OC(C)=O)C(C)(C)O)/C(C)=C/COc1ccc(CCNC(=O)c2ccccc2)cc1 (racemic) | 34.8 | 3.06 | 22 | –
CC(=O)OC(CC1OC1(C)C)/C(C)=C/COc1ccc(CCNC(=O)c2ccccc2)cc1 (stereo unspecified) | 11.1 | 31.5 | 29.1 | –
CCCCCCCCCCCCCCCC(=O)OC(CC(O)/C(C)=C/COc1ccc(CCNC(=O)c2ccccc2)cc1)C(C)(C)O (racemic) | 23.5 | 8.44 | 1.97 | 4.7
C/C(=C\COc1ccc(CCNC(=O)c2ccccc2)cc1)C(O)CC(O)C(C)(C)O (stereo unspecified) | 25.8 | 11.1 | 26.8 | –
CCCCCCCCCCCCCC(=O)OC(CC(OC(C)=O)C(C)(C)O)/C(C)=C/COc1ccc(CCNC(=O)c2ccccc2)cc1 (racemic) | 2.36 | 24 | 24.5 | –
CC(=O)OC(CC(O)C(C)(C)O)/C(C)=C/COc1ccc(CCNC(=O)c2ccccc2)cc1 (stereo unspecified) | 28.8 | 44.5 | 49.7 | –
O=c1[nH]cc(F)c(=O)[nH]1 [FLUOROURACIL] | – | 3.76 | – | –

Reference: ChEMBL document CHEMBL4014264, “Benzoyltyramine Alkaloids Atalantums A-G from the Peels of Atalantia monophylla and Their Cytotoxicity against Cholangiocarcinoma Cell Lines” (J Nat Prod, 2017)
